Test results taken from ChEMBL document CHEMBL2177035, “Design and synthesis of dual modulators of soluble epoxide hydrolase and peroxisome proliferator-activated receptors” (J Med Chem, 2012).
Calls of active or inactive are those of the source. The calls are words filed in the database; no cut-off is given here.

Tests used:
[1] = molecular target: T1, Bifunctional epoxide hydrolase 2 (Homo sapiens, UniProt P34913); assay: Inhibition of recombinant soluble epoxide hydrolase using PHOME as substrate after 10 mins by fluorescence assay
T1 sequence (P34913 whole entry): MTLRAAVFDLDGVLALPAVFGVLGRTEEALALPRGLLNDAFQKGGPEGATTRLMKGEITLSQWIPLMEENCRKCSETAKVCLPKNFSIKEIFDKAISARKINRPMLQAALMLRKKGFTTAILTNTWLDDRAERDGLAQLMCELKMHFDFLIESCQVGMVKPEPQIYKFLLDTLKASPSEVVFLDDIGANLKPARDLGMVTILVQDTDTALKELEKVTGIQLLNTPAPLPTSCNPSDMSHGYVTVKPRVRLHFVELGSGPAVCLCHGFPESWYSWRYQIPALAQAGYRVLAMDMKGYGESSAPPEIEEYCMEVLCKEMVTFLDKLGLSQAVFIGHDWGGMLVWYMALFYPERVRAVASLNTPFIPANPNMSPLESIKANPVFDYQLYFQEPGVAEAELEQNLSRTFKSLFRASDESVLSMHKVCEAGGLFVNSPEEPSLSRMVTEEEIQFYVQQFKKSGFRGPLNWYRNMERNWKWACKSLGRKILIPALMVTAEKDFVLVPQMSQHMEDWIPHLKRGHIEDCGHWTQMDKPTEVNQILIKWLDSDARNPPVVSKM

[2] = molecular target: T2, Peroxisome proliferator-activated receptor alpha (Homo sapiens) (UniProt Q07869); assay: Transactivation of GAL4-fused human PPARalpha ligand binding domain transfected in african green monkey COS7 cells at 10 uM by luciferase reporter gene assay relative to GW7647; type: cell-based; details: COS-7
T2 sequence (whole entry): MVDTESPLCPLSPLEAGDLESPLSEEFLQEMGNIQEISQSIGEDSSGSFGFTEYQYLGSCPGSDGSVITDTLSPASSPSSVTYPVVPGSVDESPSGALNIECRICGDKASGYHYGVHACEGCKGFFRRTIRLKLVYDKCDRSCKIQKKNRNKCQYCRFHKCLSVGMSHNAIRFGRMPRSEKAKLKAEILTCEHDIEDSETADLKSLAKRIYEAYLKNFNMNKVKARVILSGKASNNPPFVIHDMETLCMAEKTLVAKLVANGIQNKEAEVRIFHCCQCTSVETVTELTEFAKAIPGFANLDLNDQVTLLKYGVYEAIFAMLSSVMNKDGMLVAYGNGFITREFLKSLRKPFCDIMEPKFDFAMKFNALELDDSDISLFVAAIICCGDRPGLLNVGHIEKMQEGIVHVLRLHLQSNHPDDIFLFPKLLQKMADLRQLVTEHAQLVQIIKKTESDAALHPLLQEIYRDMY
Outline: (§1)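 COS7 cells in DMEM/10% FCS at 37 °C, 5% CO2, plated 30000/well the day before. Lipofectamine LTX co-transfection of pFR-Luc, pRL-SV40 and Gal4–hPPAR-LBD (pFA-CMV) of the given subtype. After 5 h, switched to phenol red-free DMEM/10% FCS with 0.1% DMSO and compound; overnight incubation. Dual-Glo firefly/renilla luminescence, normalized to DMSO. Maximum effect compared with 1 μM reference agonist (GW7647 for α, L165,041 for δ). Triplicate wells, ≥3 independent runs.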

[3] = molecular target: T3, Peroxisome proliferator-activated receptor delta (Homo sapiens) (UniProt Q03181); assay: Transactivation of GAL4-fused human PPARdelta ligand binding domain transfected in african green monkey COS7 cells at 10 uM by luciferase reporter gene assay relative to L-165041; type: cell-based; details: COS-7; outline: as §1
T3 sequence (whole entry): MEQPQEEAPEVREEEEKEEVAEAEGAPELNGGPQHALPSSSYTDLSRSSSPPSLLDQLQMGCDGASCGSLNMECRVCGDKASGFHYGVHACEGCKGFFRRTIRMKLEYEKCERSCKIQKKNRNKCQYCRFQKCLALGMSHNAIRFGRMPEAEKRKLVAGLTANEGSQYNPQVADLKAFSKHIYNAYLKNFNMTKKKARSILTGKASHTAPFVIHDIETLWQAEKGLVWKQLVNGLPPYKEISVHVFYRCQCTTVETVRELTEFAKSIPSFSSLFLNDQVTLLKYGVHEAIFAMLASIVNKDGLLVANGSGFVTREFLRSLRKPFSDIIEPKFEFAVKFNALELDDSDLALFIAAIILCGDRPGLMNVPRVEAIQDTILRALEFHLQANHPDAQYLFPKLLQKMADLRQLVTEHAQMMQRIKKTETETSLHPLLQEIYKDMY

[4] = molecular target: T2, Peroxisome proliferator-activated receptor alpha (Homo sapiens); assay: Transactivation of GAL4-fused human PPARalpha ligand binding domain transfected in african green monkey COS7 cells by luciferase reporter gene assay; type: cell-based; details: COS-7
Outline: (§2)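 Gal4–hPPAR-LBD (α or δ) transient co-transfection with pFR-Luc and pRL-SV40 into COS7 cells seeded 30000/well. Compounds given in phenol red-free DMEM/10% FCS with 0.1% DMSO from 5 h post-transfection, overnight. Firefly over renilla luminescence, divided by DMSO control. EC50 and SD from means of ≥3 determinations by four-parameter logistic fit; triplicate wells, ≥3 independent experiments.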

[5] = molecular target: T3, Peroxisome proliferator-activated receptor delta (Homo sapiens); assay: Transactivation of GAL4-fused human PPARdelta ligand binding domain transfected in african green monkey COS7 cells by luciferase reporter gene assay; type: cell-based; details: COS-7; outline: as §2

IC50 [1]	Activity [2]	Activity [3]	%max [4]	Activity [5]	Activity [4]	SMILES
73 nM	inactive	inactive	–	–	–	O=C(NCc1ccc(Cn2cccc2C(=O)O)cc1)NC12C[C@H]3C[C@@H](C1)C[C@@H](C2)C3
87 nM	inactive	inactive	–	–	–	CCOC(=O)c1cccn1Cc1ccc(CNC(=O)NC23C[C@H]4C[C@@H](C2)C[C@@H](C3)C4)cc1
23 nM	inactive	inactive	–	–	–	CCOC(=O)c1cccn1Cc1ccc(CNC(=O)NC2CCCCC2)cc1
27 nM	inactive	inactive	–	–	–	CCOC(=O)c1cccn1Cc1cccc(CNC(=O)NC2CCCCC2)c1
2010 nM	inactive	inactive	–	–	–	CCOC(=O)c1cccn1Cc1ccccc1CNC(=O)Nc1ccc(OC(F)(F)F)cc1
–	38%	inactive	55%	inactive	–	O=C(NCc1ccccc1Cn1cccc1C(=O)O)Nc1ccc(OC(F)(F)F)cc1
943 nM	58%	–	97%	–	–	O=C(NCc1cccc(Cn2cccc2C(=O)O)c1)Nc1ccc(OC(F)(F)F)cc1
304 nM	inactive	inactive	–	–	–	O=C(NCc1cccc(Cn2cccc2C(=O)O)c1)NC12C[C@H]3C[C@@H](C1)C[C@@H](C2)C3
–	inactive	inactive	–	–	–	CCOC(=O)c1cccn1Cc1cccc(CNC(=O)Nc2ccc(OC(F)(F)F)cc2)c1
43 nM	inactive	inactive	–	–	–	CCOC(=O)c1cccn1Cc1ccccc1CNC(=O)NC12C[C@H]3C[C@@H](C1)C[C@@H](C2)C3
–	inactive	inactive	–	inactive	inactive	O=C(NCc1ccccc1Cn1cccc1C(=O)O)NC12C[C@H]3C[C@@H](C1)C[C@@H](C2)C3
258 nM	67%	inactive	90%	inactive	–	O=C(NCc1ccc(Cn2cccc2C(=O)O)cc1)Nc1ccc(OC(F)(F)F)cc1
46 nM	inactive	inactive	–	–	–	CCOC(=O)c1cccn1Cc1cccc(CNC(=O)NC23C[C@H]4C[C@@H](C2)C[C@@H](C3)C4)c1
611 nM	inactive	inactive	–	–	–	CCOC(=O)c1cccn1Cc1ccc(CNC(=O)Nc2ccc(OC(F)(F)F)cc2)cc1
39 nM	inactive	inactive	–	–	–	CCOC(=O)c1cccn1Cc1ccccc1CNC(=O)NC1CCCCC1
747 nM	inactive	inactive	–	–	–	O=C(NCc1ccccc1Cn1cccc1C(=O)O)NC1CCCCC1
1920 nM	inactive	inactive	–	–	–	O=C(NCc1cccc(Cn2cccc2C(=O)O)c1)NC1CCCCC1
252 nM	inactive	inactive	–	–	–	O=C(NCc1ccc(Cn2cccc2C(=O)O)cc1)NC1CCCCC1
